Experimental data: ChEMBL document CHEMBL3414544, “PAINS in the assay: chemical mechanisms of assay interference and promiscuous enzymatic inhibition observed during a sulfhydryl-scavenging HTS” (J Med Chem, 2015)
Calls of active or inactive are those of the source.

What was measured:
[1] = target: T1, Histone acetyltransferase RTT109 (Saccharomyces cerevisiae (strain ATCC 204508 / S288c) (Baker's yeast)) (UniProt Q07794); assay: Inhibition of Vps75-stimulated recombinant Saccharomyces cerevisiae histone acetyltransferase Rtt109 assessed as H3K56 acetylated product at […] after 45 mins by Slot bolt inhibiton assay
T1 sequence (whole entry): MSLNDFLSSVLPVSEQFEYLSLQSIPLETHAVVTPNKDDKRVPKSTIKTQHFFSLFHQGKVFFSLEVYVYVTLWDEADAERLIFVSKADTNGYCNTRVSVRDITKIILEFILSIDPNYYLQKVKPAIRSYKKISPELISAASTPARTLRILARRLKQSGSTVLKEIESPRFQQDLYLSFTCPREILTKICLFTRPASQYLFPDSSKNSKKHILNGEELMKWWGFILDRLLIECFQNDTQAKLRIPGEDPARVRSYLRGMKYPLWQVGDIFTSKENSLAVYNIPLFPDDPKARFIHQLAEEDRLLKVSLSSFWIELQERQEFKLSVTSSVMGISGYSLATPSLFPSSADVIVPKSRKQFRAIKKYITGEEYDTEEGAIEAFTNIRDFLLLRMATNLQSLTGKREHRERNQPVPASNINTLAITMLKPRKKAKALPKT

[2] = target: T1, Histone acetyltransferase RTT109 (Saccharomyces cerevisiae (strain ATCC 204508 / S288c) (Baker's yeast)); assay: Inhibition of Vps75-stimulated recombinant Saccharomyces cerevisiae histone acetyltransferase Rtt109 assessed as H3K27 acetylated product at […] after 45 mins by Slot bolt inhibiton assay
[3] = Fluorescence quenching assessed as fluorescence signal reduction at 10 uM after 10 mins; assay type: physicochemical
Summary of the method: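 CPM (20 μM final) and CoA (5 μM final) reacted to completion in assay buffer (stable plateau, usually ~5 min); adduct solution added to wells preplated with compound; shaken 5 min, equilibrated 5 min at room temperature; fluorescence intensity read as percent signal reduction versus DMSO controls. Flagged as quencher at >20% signal reduction at 10 μM final compound.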

[4] = Fluorescence quenching in HTS buffer assessed as fluorescence signal reduction at 10 uM after 10 mins; assay type: physicochemical
[5] = Fluorescence quenching in HTS buffer with […] CoA assessed as fluorescence signal reduction at 10 uM after 10 mins; assay type: physicochemical
[6] = target: T2, Histone acetyltransferase p300 (Homo sapiens, UniProt Q09472); assay: Inhibition of recombinant histone acetyltransferase p300 (unknown origin) using dH3-H4 tetramer and [3H]-acetyl-CoA assessed as acetate incorporation […] by liquid scintillation counting; settings: read-out: IC50
[7] = target: Histone acetyltransferase GCN5 (Saccharomyces cerevisiae S288c, UniProt Q03330); assay: Inhibition of yeast histone acetyltransferase Gcn5-Ada2-Ada3 complex using tetramer and [3H]-acetyl-CoA assessed as acetate incorporation after 30 mins by liquid scintillation counting; settings: read-out: IC50
[8] = target: T1, Histone acetyltransferase RTT109 (Saccharomyces cerevisiae (strain ATCC 204508 / S288c) (Baker's yeast)); assay: Inhibition of Vps75-stimulated recombinant Saccharomyces cerevisiae histone acetyltransferase Rtt109 using [3H]-acetyl-CoA assessed as acetate incorporation […] by liquid scintillation counting in presence of 1 mM DTT
[9] = target: Histone acetyltransferase GCN5 (Saccharomyces cerevisiae S288c) (UniProt Q03330); assay: Inhibition of yeast histone acetyltransferase Gcn5-Ada2-Ada3 complex using tetramer and [3H]-acetyl-CoA assessed as acetate incorporation […] by liquid scintillation counting in presence of 1 mM DTT
[10] = Fluorescence quenching in HTS buffer with 20 uM 7-diethylamino-3-(4'-maleimidyl-phenyl)-4-methylcoumarin assessed as fluorescence signal reduction at 10 uM after 10 mins; assay type: physicochemical
[11] = target: T2, Histone acetyltransferase p300; assay: Inhibition of recombinant histone acetyltransferase p300 (unknown origin) using dH3-H4 tetramer and [3H]-acetyl-CoA assessed as acetate incorporation after 5 mins by liquid scintillation counting in presence of 1 mM DTT
[12] = target: T3, Histone acetyltransferase RTT109 (Saccharomyces cerevisiae (strain ATCC 204508 / S288c) (Baker's yeast), UniProt Q07794); assay: Inhibition of Vps75-stimulated recombinant Saccharomyces cerevisiae histone acetyltransferase Rtt109 using Asf1-dH3-H4 as substrate assessed as coenzyme A production after 45 mins by CPM based HTS assay; settings: read-out: IC50
T3 sequence (Q07794 whole entry): T1 sequence (whole entry)
Summary of the method: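 Recombinant Rtt109–Vps75 at 50 nM, with Asf1–dH3–H4 as substrate and acetyl-CoA as acetyl donor. Buffer contained freshly prepared 0.01% Triton X-100. The CoA product was detected by fluorescence of its CPM adduct. Plates had Z′ ≥0.5. IC50 came from a four-parameter variable-slope fit.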

Histone acetyltransferase GCN5, sequence (Q03330 whole entry): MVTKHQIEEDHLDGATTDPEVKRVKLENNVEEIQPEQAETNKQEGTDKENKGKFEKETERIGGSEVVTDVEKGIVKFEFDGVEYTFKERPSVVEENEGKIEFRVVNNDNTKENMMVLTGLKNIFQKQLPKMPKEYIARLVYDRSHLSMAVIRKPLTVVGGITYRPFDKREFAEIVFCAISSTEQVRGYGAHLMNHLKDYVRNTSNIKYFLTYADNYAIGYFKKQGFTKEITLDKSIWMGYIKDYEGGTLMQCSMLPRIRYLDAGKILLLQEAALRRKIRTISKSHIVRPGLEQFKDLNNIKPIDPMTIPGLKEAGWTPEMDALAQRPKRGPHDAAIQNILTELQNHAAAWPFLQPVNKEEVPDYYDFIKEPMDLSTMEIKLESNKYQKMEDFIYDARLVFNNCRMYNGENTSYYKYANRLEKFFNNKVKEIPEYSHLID
Histone acetyltransferase GCN5 (Saccharomyces cerevisiae S288c), sequence (Q03330 whole entry): as above
T2 sequence (Q09472 whole entry): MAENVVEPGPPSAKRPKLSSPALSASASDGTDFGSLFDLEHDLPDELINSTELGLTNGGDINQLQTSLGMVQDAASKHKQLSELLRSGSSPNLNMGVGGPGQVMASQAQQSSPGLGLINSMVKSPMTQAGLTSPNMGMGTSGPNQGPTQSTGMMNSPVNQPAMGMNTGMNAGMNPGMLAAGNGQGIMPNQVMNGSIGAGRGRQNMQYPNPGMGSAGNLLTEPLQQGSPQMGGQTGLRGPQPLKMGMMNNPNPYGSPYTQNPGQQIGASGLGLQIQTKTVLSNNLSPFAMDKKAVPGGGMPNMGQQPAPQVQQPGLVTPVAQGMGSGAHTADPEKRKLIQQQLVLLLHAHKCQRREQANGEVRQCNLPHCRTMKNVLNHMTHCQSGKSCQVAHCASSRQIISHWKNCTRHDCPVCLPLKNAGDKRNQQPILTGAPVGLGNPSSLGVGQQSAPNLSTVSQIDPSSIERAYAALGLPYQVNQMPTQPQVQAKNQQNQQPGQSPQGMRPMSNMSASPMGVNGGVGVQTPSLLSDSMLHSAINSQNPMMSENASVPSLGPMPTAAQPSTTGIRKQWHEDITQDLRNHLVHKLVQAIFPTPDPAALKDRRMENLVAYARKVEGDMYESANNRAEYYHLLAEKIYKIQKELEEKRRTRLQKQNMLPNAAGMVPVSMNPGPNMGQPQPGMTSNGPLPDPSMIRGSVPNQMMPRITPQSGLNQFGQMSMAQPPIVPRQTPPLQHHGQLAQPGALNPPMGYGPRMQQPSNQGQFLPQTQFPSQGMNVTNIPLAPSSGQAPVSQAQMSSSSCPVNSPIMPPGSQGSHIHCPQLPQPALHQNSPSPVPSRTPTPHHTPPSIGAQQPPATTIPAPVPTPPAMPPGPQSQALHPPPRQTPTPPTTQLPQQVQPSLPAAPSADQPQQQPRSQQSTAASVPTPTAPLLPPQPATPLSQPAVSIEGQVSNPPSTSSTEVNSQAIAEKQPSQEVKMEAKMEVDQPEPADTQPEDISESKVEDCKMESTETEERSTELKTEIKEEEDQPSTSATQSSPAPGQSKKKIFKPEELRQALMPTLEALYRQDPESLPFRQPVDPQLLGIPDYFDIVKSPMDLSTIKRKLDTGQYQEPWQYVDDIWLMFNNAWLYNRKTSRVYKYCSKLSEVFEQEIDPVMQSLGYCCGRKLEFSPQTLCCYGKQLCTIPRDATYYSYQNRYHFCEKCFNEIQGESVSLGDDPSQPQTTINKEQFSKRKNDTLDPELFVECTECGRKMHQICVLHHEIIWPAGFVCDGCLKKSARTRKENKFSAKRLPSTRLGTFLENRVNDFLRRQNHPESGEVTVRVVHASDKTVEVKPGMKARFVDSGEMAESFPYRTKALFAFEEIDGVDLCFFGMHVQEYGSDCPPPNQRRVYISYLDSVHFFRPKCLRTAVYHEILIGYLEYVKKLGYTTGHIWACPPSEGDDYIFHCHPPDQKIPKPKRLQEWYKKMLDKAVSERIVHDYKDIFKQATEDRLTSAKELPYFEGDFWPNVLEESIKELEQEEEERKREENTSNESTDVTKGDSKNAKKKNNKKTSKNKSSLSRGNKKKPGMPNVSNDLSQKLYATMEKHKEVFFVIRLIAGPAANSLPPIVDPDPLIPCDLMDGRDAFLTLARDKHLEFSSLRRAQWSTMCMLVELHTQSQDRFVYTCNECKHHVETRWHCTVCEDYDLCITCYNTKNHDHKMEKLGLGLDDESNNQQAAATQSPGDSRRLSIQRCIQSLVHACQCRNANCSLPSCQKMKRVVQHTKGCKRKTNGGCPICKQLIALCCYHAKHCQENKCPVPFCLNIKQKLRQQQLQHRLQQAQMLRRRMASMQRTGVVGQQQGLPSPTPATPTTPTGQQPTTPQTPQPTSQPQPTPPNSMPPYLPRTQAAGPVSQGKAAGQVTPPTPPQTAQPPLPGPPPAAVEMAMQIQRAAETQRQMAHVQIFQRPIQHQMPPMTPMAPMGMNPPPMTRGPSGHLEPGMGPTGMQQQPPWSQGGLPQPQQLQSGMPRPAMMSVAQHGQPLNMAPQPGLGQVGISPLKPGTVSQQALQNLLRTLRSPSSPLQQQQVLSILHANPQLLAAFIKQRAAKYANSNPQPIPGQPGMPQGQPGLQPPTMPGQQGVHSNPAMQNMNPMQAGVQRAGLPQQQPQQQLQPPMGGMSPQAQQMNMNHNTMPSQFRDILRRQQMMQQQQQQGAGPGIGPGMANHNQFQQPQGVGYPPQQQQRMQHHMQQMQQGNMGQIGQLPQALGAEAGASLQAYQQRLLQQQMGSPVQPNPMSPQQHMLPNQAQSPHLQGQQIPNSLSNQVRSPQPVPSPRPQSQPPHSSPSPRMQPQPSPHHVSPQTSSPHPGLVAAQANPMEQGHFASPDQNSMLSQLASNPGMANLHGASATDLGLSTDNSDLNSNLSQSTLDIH

| Structure (SMILES) | Activity [1] | Activity [2] | Activity [3] | Activity [4] | Activity [5] | IC50 [6] [µM] | IC50 [7] [µM] | Activity [8] | Activity [9] | Activity [10] | Activity [11] | IC50 [12] [µM] |
| --- | --- | --- | --- | --- | --- | --- | --- | --- | --- | --- | --- | --- |
| O=S1(=O)C=C(Sc2nnc(-c3ccccc3)o2)c2ccccc21 | Active | Active | Not Active | Not Active | Not Active | 11 | 11 | Active | Active | Not Active | Active |  |
| C=C(C)[C@@H](CC=C(C)C)C[C@@]12C[C@@H](CC=C(C)C)C(C)(C)[C@@](CC=C(C)C)(C(=O)C(C(=O)c3ccc(O)c(O)c3)=C1O)C2=O [GARCINOL] |  |  |  |  |  | 1.7 | 2.6 | inactive | inactive |  | inactive |  |
| Cc1ccc(-c2nc(N)s[n+]2-c2ccccc2)cc1.[Br-] | Active | Active | Not Active | Not Active | Not Active | 1.8 | 5.3 | Active | Active | Not Active | Active |  |
| COc1ccc(-c2nnc(SC3CC(=O)N(c4ccc(Cl)cc4)C3=O)[nH]2)cc1 (configuration not stated) | Active | Active | Not Active | Not Active | Not Active | 2.8 | 6.7 | Active | Active | Not Active | Active |  |
| CNc1nc(-c2ccccc2)[n+](-c2ccc(C)cc2)s1.[Br-] | Active | Active | Not Active | Not Active | Not Active | 2 | 8.1 | Active | Active | Not Active | Active |  |
| Cc1ccc(N2C(=O)CC(Sc3nnc(-c4ccccc4O)o3)C2=O)cc1 (configuration not stated) | Active | Active | Not Active | Not Active | Not Active |  |  |  |  | Not Active |  | 50 |
| O=C1C=CC(=O)N1c1ccc2ccccc2c1 | Active | Active | Not Active | Not Active | Not Active |  |  |  |  | Not Active |  | 3.6 |
| O=C1C=CC(=O)N1c1cccc(F)c1 | Active | Active | Not Active | Not Active | Not Active |  |  |  |  | Not Active |  | 6.1 |
| O=[N+]([O-])c1cccc(S(=O)(=O)Nc2cc(Br)c(O)c3ccccc23)c1 | Active | Active | Not Active | Not Active | Not Active |  |  |  |  | Not Active |  | 5.4 |
| O=S1(=O)C=C(Sc2nnc(-c3ccncc3)o2)c2ccccc21 | Active | Active | Not Active | Not Active | Not Active | 6.2 | 3.7 | Active | Active | Not Active | Active |  |
| COc1ccc(-c2nnc(Sc3ccc([N+](=O)[O-])c4nonc34)[nH]2)cc1 | Active | Active | Not Active | Not Active | Not Active |  |  |  |  | Not Active |  | 2.3 |
| O=[N+]([O-])c1ccccc1-c1nnc(SC2=CS(=O)(=O)c3ccccc32)o1 | Active | Active | Not Active | Not Active | Not Active |  |  |  |  | Not Active |  | 5.7 |
| O=S(=O)(C[n+]1sc(N(c2ccccc2)c2ccccc2)nc1-c1ccccc1)c1ccccc1.[Br-] | inactive | inactive | Not Active | Not Active | Not Active |  |  |  |  | Not Active |  | 50 |
| O=S(=O)(Nc1cc(SCc2ccco2)c(O)c2ccccc12)c1ccccc1 | Active | Active | Not Active | Not Active | Not Active |  |  |  |  | Not Active |  | 2.1 |
| COc1ccc(-c2nnc(Sc3ccc([N+](=O)[O-])c4nonc34)o2)cc1 | Active | Active | Not Active | Not Active | Not Active |  |  |  |  | Not Active |  | 0.96 |
| O=C1C=CC(=O)N1c1ccc(Oc2ccccc2)cc1 | Active | Active | Not Active | Not Active | Not Active |  |  |  |  | Not Active |  | 3 |
| O=C1C=CC(=O)N1c1ccccc1 | Active | Active | Not Active | Not Active | Not Active |  |  |  |  | Not Active |  | 7.6 |
| O=C1CC(Sc2nncn2-c2ccccc2)C(=O)N1c1cc(Cl)cc(Cl)c1 (configuration not stated) | Active | Active | Not Active | Not Active | Not Active |  |  |  |  | Not Active |  | 16 |
| O=[N+]([O-])c1ccc(Sc2nnnn2-c2ccccc2)c2nonc12 | Active | Active | Not Active | Not Active | Not Active |  |  |  |  | Not Active |  | 0.45 |
| O=S1(=O)C=C(Sc2nnnn2-c2ccccc2)c2ccccc21 | Active | Active | Not Active | Not Active | Not Active |  | 20 | Active | Active | Not Active | Active |  |
| Cc1ccc(S(=O)(=O)Nc2cc(Sc3nnnn3-c3ccccc3)c(O)c3ccccc23)cc1 | Active | Active | Not Active | Not Active | Not Active |  |  |  |  | Not Active |  | 8.6 |
| COc1ccc(N2C(=O)C=CC2=O)cc1 | Active | Active | Not Active | Not Active | Not Active |  |  |  |  | Not Active |  | 9.2 |
| COc1ccc(N2C(=O)CC(Sc3n[nH]c(-c4ccccc4)n3)C2=O)cc1 (configuration not stated) | Active | Active | Not Active | Not Active | Not Active |  |  |  |  | Not Active |  | 21 |
